Source: ChEMBL document CHEMBL2021866, “Design, synthesis, and pharmacological evaluation of benzamide derivatives as glucokinase activators” (Bioorg Med Chem, 2012)
pEC50: −log10 of the molar value.

Legend:
[1] = target: T1, Hexokinase-4 (Homo sapiens) (UniProt P35557); experiment: Activation of human recombinant glucokinase expressed in Escherichia coli BL21(DE3) coexpressing G6PDH assessed as glucose 6-phosphate formation by spectrometric analysis relative to control
T1 sequence (whole entry): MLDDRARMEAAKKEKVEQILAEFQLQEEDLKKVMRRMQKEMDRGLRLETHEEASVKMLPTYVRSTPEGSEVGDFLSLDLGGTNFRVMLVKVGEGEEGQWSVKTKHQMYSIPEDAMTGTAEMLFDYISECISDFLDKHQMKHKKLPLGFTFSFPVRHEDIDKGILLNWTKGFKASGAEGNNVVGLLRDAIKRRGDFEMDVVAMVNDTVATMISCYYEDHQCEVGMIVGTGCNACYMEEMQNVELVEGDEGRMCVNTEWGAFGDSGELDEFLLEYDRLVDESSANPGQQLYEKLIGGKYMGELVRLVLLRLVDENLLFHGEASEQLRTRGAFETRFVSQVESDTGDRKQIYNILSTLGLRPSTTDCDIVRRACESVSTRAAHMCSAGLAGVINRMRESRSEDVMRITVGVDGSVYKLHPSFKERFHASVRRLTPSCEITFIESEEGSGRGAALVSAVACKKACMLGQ
Procedure, shortened: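 N-terminal His6-tagged human GK, expressed in E. coli BL21(DE3), purified on Ni-NTA. NADPH formation followed as rate of A340. Fold activation taken against DMSO control (100%), and maximum fold reported.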

Hexokinase-4 = target: T2, Hexokinase-4 (Homo sapiens, UniProt P35557); experiment: Activation of human recombinant glucokinase expressed in Escherichia coli BL21(DE3) coexpressing G6PDH assessed as glucose 6-phosphate formation by spectrometric analysis
T2 sequence (P35557 whole entry): T1 sequence (whole entry)

[2] = Clearance in ICR mouse at 10 mg/kg, iv; format: ADME, organism-based; set-up: dose 10 mg/kg, route intravenous; details: in vivo
Procedure, shortened: (§1)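 Mice received a single iv dose of 10 mg/kg or a single po dose of 20 mg/kg. Vehicle was DMSO, tween-80 and normal saline. Plasma concentration–time data gave CL, Vss and t1/2 from the iv arm, and Cmax, Tmax, AUC0-∞ and F from the po arm. Values are the average of three runs.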

[3] = Oral bioavailability in ICR mouse at 20 mg/kg; format: ADME, organism-based; details: in vivo; procedure, shortened: as §1
[4] = Cmax in ICR mouse at 20 mg/kg, po; format: ADME, organism-based; set-up: dose 20 mg/kg, route oral; details: in vivo; procedure, shortened: as §1
Mus musculus = experiment: Hypoglycemic activity in ICR mouse assessed as reduction in blood glucose level at 10 mg/kg, po measured within 1 hr relative to control; format: functional; set-up: scale not given: the % may be the effect or the level left
Procedure, shortened: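 Male ICR mice, 8 weeks old, on a reversed light cycle, were fasted 2 h with water allowed and grouped by body weight. They were dosed orally with 10 mg/kg or with vehicle (0.5% carboxymethylcellulose). Blood glucose was tracked, with ΔBG taken from 0 min, and reduction expressed against vehicle within 1 h. Mean ± SEM, n = 6.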

[5] = AUC (0 to infinity) in ICR mouse at 20 mg/kg, po; format: ADME, organism-based; set-up: time infinity, dose 20 mg/kg, route oral; details: plasma; procedure, shortened: as §1
[6] = Half life in ICR mouse at 10 mg/kg, iv; format: ADME, organism-based; set-up: dose 10 mg/kg, route intravenous; details: in vivo; procedure, shortened: as §1
[7] = Volume of distribution at steady state in ICR mouse at 10 mg/kg, iv; format: ADME, organism-based; set-up: dose 10 mg/kg, route intravenous; details: in vivo, read-out: Vdss; procedure, shortened: as §1
[8] = Tmax in ICR mouse at 20 mg/kg, po; format: ADME, organism-based; set-up: dose 20 mg/kg, route oral; details: in vivo; procedure, shortened: as §1
[9] = target: T1, Hexokinase-4 (Homo sapiens); experiment: Ratio of EC50 for GK50 to compound for activation of human recombinant glucokinase expressed in Escherichia coli BL21(DE3) coexpressing G6PDH assessed as glucose 6-phosphate formation by spectrometric analysis
Procedure, shortened: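 EC50 obtained in the same G6PDH-coupled A340 assay of His6-tagged human GK, with GK50 run in parallel. Six compound concentrations per curve, and fold activity over DMSO control fitted to a four-parameter logistic sigmoid. Values are means of three independent experiments.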

| Structure (SMILES) | fold change (FC) [1] | pEC50 (Hexokinase-4) | also measured |
| --- | --- | --- | --- |
| CC(C)=CCOc1cc(Oc2ccc(S(=O)(=O)N3CC[C@H](F)C3)cc2)cc(C(=O)Nc2nccs2)c1 | 1.9 | 7.28 | – |
| COC1CCN(S(=O)(=O)c2ccc(Oc3cc(OCC=C(C)C)cc(C(=O)Nc4cc(C)n(C)n4)c3)cc2)CC1 | 1.8 | 6.34 | – |
| CC(C)=CCOc1cc(Oc2ccc(S(=O)(=O)C3CC3)cc2)cc(C(=O)Nc2nc(-c3ccc(F)cc3)cs2)c1 | 0.9 | 6.60 | – |
| CC(C)=CCOc1cc(Oc2ccc(S(=O)(=O)N3C[C@@H](C)O[C@@H](C)C3)cc2)cc(C(=O)Nc2nccs2)c1 | 1.5 | 7.20 | – |
| CC(C)=CCOc1cc(Oc2ccc(S(=O)(=O)N3CCOCC3)cc2)cc(C(=O)Nc2cc(C)n(C)n2)c1 | 1.5 | 7.02 | – |
| CC(C)=CCOc1cc(Oc2ccc(S(=O)(=O)N3CCOCC3)cc2)cc(C(=O)Nc2ccn(C)n2)c1 | 3 | 6.53 | – |
| CC(C)=CCOc1cc(Oc2ccc(S(=O)(=O)C3CC3)cc2)cc(C(=O)Nc2nc(C(C)(C)C)cs2)c1 | 0.7 | 6.05 | – |
| CC(C)=CCOc1cc(Oc2ccc(S(=O)(=O)N3CC4CCC(C3)O4)cc2)cc(C(=O)Nc2ccn(C)n2)c1 | 1.7 | 6.62 | – |
| CC(C)=CCOc1cc(Oc2ccc(S(=O)(=O)C3CC3)cc2)cc(C(=O)Nc2ncc(F)s2)c1 | 1.8 | 7.32 | – |
| CC(C)=CCOc1cc(Oc2ccc(S(=O)(=O)N3CCOCC3)cc2)cc(C(=O)Nc2nccs2)c1 | 2.1 | 7.32 | – |
| CC(C)=CCOc1cc(Oc2ccc(S(=O)(=O)C3CC3)cc2)cc(C(=O)NC2=NC(=O)CS2)c1 | 1.5 | 6.92 | – |
| CC(C)=CCOc1cc(Oc2ccc(S(=O)(=O)N3CC4CCC(C3)O4)cc2)cc(C(=O)Nc2nccs2)c1 | 1.7 | 7.00 | – |
| CC(C)=CCOc1cc(Oc2ccc(S(=O)(=O)N3CCOCC3)cc2)cc(C(=O)Nc2ncc(F)s2)c1 | 1.8 | 7.28 | – |
| CC(C)=CCOc1cc(Oc2ccc(S(=O)(=O)C3CC3)cc2)cc(C(=O)Nc2cnc(C)cn2)c1 | 1.6 | 6.78 | – |
| CC(C)=CCOc1cc(Oc2ccc(S(=O)(=O)N3CC[C@H](F)C3)cc2)cc(C(=O)Nc2cc(C)n(C)n2)c1 | 1.9 | 7.20 | – |
| CC(C)=CCOc1cc(Oc2ccc(S(=O)(=O)N3CC[C@H](F)C3)cc2)cc(C(=O)Nc2ncc(F)s2)c1 | 2.2 | 7.35 | clearance [2]: 17.8 mL/min/kg; bioavailability [3]: 9.5%; Cmax [4]: 1090 ng/mL; Activity (Mus musculus): 8.1%; AUC(0-inf) [5]: 1790 ng·h/mL; half-life [6]: 5.9 h; Vd [7]: 1.2 L/kg; Tmax [8]: 1 h |
| CC(C)=CCOc1cc(Oc2ccc(S(=O)(=O)N3C[C@@H](C)O[C@@H](C)C3)cc2)cc(C(=O)Nc2cc(C)n(C)n2)c1 | 1.6 | 7.35 | – |
| CC(C)=CCOc1cc(Oc2ccc(S(=O)(=O)N3C[C@@H](C)O[C@@H](C)C3)cc2)cc(C(=O)Nc2ccn(C)n2)c1 | 1.8 | 6.58 | – |
| COC1CCN(S(=O)(=O)c2ccc(Oc3cc(OCC=C(C)C)cc(C(=O)Nc4ccn(C)n4)c3)cc2)CC1 | 1.7 | 6.31 | – |
| CC(C)=CCOc1cc(Oc2ccc(S(=O)(=O)C3CC3)cc2)cc(C(=O)Nc2cc(C)n(C)n2)c1 | 1.5 | 7.05 | – |
| CC(C)=CCOc1cc(Oc2ccc(S(=O)(=O)C3CC3)cc2)cc(C(=O)Nc2nccs2)c1 | 2.4 | 7.55 | clearance [2]: 3.33 mL/min/kg; bioavailability [3]: 38.6%; Ratio EC50 [9]: 8; Cmax [4]: 15800 ng/mL; Activity (Mus musculus): 5.5%; AUC(0-inf) [5]: 39800 ng·h/mL; half-life [6]: 2.3 h; Vd [7]: 0.28 L/kg; Tmax [8]: 1 h |
| CC(C)=CCOc1cc(Oc2ccc(S(=O)(=O)C3CC3)cc2)cc(C(=O)Nc2nccn3ccnc23)c1 | – | < 6.00 | – |
| CC(C)=CCOc1cc(Oc2ccc(S(=O)(=O)N3CC[C@H](F)C3)cc2)cc(C(=O)Nc2ccn(C)n2)c1 | 2.1 | 7.08 | – |
| CC(C)=CCOc1cc(Oc2ccc(S(=O)(=O)N3C[C@@H](C)O[C@@H](C)C3)cc2)cc(C(=O)Nc2ncc(F)s2)c1 | 1.7 | 7.18 | – |
| COC1CCN(S(=O)(=O)c2ccc(Oc3cc(OCC=C(C)C)cc(C(=O)Nc4ncc(F)s4)c3)cc2)CC1 | 1.7 | 7.19 | – |
| CC(C)=CCOc1cc(Oc2ccc(S(=O)(=O)N3CC4CCC(C3)O4)cc2)cc(C(=O)Nc2cc(C)n(C)n2)c1 | 1.5 | 6.84 | – |
| CC(C)=CCOc1cc(Oc2ccc(S(=O)(=O)N3CC4CCC(C3)O4)cc2)cc(C(=O)Nc2ncc(F)s2)c1 | 1.9 | 7.11 | – |
| COC1CCN(S(=O)(=O)c2ccc(Oc3cc(OCC=C(C)C)cc(C(=O)Nc4nccs4)c3)cc2)CC1 | 1.7 | 7.04 | – |
